Measurements taken from ChEMBL document CHEMBL1132256, “Structure-activity relationships for substituted bis(acridine-4-carboxamides): a new class of anticancer agents” (J Med Chem, 1999).

system: P388; experiment: Inhibitory activity against Murine […]; type: functional, cell-based; details: Mus musculus
Outline: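 Murine P388 leukemia cells seeded at 4.5 × 10^3 cells/well, cultured 3 days with drug; growth measured by [3H]TdR uptake. IC50 = drug concentration (nM) reducing cell number to 50% of controls. Independent assays in duplicate, CV ca. 25%.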

IC50 [nM] | SMILES
210 | Cc1cc(C)c2nc3c(C(=O)NCCCN(C)CCCNC(=O)c4cccc5cc6cc(C)cc(C)c6nc45)cccc3cc2c1
113 | CN(CCCNC(=O)c1cc(Cl)cc2cc3ccccc3nc12)CCCNC(=O)c1cc(Cl)cc2cc3ccccc3nc12
225 | CN(CCCNC(=O)c1cccc2cc3cc(Br)ccc3nc12)CCCNC(=O)c1cccc2cc3cc(Br)ccc3nc12
49 | CN(CCCNC(=O)c1cccc2cc3ccc(Br)cc3nc12)CCCNC(=O)c1cccc2cc3ccc(Br)cc3nc12
9600 | CN(CCCNC(=O)c1cccc2cc3ccc(C(F)(F)F)cc3nc12)CCCNC(=O)c1cccc2cc3ccc(C(F)(F)F)cc3nc12
2760 | CC(C)c1cccc2cc3cccc(C(=O)NCCCN(C)CCCNC(=O)c4cccc5cc6cccc(C(C)C)c6nc45)c3nc12
1760 | CN(CCCNC(=O)c1cccc2cc3cc(C(C)(C)C)ccc3nc12)CCCNC(=O)c1cccc2cc3cc(C(C)(C)C)ccc3nc12
760 | CN(CCCNC(=O)c1cccc2cc3ccc(N(C)C)cc3nc12)CCCNC(=O)c1cccc2cc3ccc(N(C)C)cc3nc12
710 | CN(CCCNC(=O)c1cccc2cc3cc(-c4ccccc4)ccc3nc12)CCCNC(=O)c1cccc2cc3cc(-c4ccccc4)ccc3nc12
132 | COc1ccc2nc3c(C(=O)NCCCN(C)CCCNC(=O)c4cccc5cc6cc(OC)ccc6nc45)cccc3cc2c1
2130 | CN(CCCNC(=O)c1cccc2cc3cccc(N(C)C)c3nc12)CCCNC(=O)c1cccc2cc3cccc(N(C)C)c3nc12
21 | Cc1ccc(C(=O)NCCCN(C)CCCNC(=O)c2ccc(C)c3cc4cccc(C)c4nc23)c2nc3c(C)cccc3cc12
400 | CN(CCCNC(=O)c1ccc(Cl)c2cc3ccccc3nc12)CCCNC(=O)c1ccc(Cl)c2cc3ccccc3nc12
41 | Cc1ccc(Cl)c2cc3cccc(C(=O)NCCCN(C)CCCNC(=O)c4cccc5cc6c(Cl)ccc(C)c6nc45)c3nc12
31 | COc1cccc2c1C(=O)c1c(O)c3c(c(O)c1C2=O)C[C@@](O)(C(=O)CO)C[C@@H]3O[C@H]1C[C@H](N)[C@H](O)[C@H](C)O1 [DOXORUBICIN]

system: Lewis lung carcinoma cell line; experiment: Inhibitory activity of tested against Murine Lewis lung carcinoma; type: functional, cell-based; details: Mus musculus
Outline: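 Lewis lung carcinoma (LLTC) cells at 10^3 cells/well, 4-day continuous drug exposure, growth read by sulforhodamine assay. IC50 (nM) = concentration giving 50% of control cell number. Duplicate independent assays, CV ca. 25%.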

IC50 [nM] | SMILES
20 | Cc1cc(C)c2nc3c(C(=O)NCCCN(C)CCCNC(=O)c4cccc5cc6cc(C)cc(C)c6nc45)cccc3cc2c1
5.9 | CN(CCCNC(=O)c1cc(Cl)cc2cc3ccccc3nc12)CCCNC(=O)c1cc(Cl)cc2cc3ccccc3nc12
35 | CN(CCCNC(=O)c1cccc2cc3cc(Br)ccc3nc12)CCCNC(=O)c1cccc2cc3cc(Br)ccc3nc12
18 | CN(CCCNC(=O)c1cccc2cc3ccc(Br)cc3nc12)CCCNC(=O)c1cccc2cc3ccc(Br)cc3nc12
160 | CN(CCCNC(=O)c1cccc2cc3ccc(C(F)(F)F)cc3nc12)CCCNC(=O)c1cccc2cc3ccc(C(F)(F)F)cc3nc12
1050 | CC(C)c1cccc2cc3cccc(C(=O)NCCCN(C)CCCNC(=O)c4cccc5cc6cccc(C(C)C)c6nc45)c3nc12
1400 | CN(CCCNC(=O)c1cccc2cc3cc(C(C)(C)C)ccc3nc12)CCCNC(=O)c1cccc2cc3cc(C(C)(C)C)ccc3nc12
320 | CN(CCCNC(=O)c1cccc2cc3ccc(N(C)C)cc3nc12)CCCNC(=O)c1cccc2cc3ccc(N(C)C)cc3nc12
610 | CN(CCCNC(=O)c1cccc2cc3cc(-c4ccccc4)ccc3nc12)CCCNC(=O)c1cccc2cc3cc(-c4ccccc4)ccc3nc12
20 | COc1ccc2nc3c(C(=O)NCCCN(C)CCCNC(=O)c4cccc5cc6cc(OC)ccc6nc45)cccc3cc2c1
670 | CN(CCCNC(=O)c1cccc2cc3cccc(N(C)C)c3nc12)CCCNC(=O)c1cccc2cc3cccc(N(C)C)c3nc12
1.4 | Cc1ccc(C(=O)NCCCN(C)CCCNC(=O)c2ccc(C)c3cc4cccc(C)c4nc23)c2nc3c(C)cccc3cc12
42 | CN(CCCNC(=O)c1ccc(Cl)c2cc3ccccc3nc12)CCCNC(=O)c1ccc(Cl)c2cc3ccccc3nc12
8.8 | Cc1ccc(Cl)c2cc3cccc(C(=O)NCCCN(C)CCCNC(=O)c4cccc5cc6c(Cl)ccc(C)c6nc45)c3nc12
12 | COc1cc(NS(C)(=O)=O)ccc1Nc1c2ccccc2nc2ccccc12 [AMSACRINE]
22 | COc1cccc2c1C(=O)c1c(O)c3c(c(O)c1C2=O)C[C@@](O)(C(=O)CO)C[C@@H]3O[C@H]1C[C@H](N)[C@H](O)[C@H](C)O1 [DOXORUBICIN]

system: Jurkat; experiment: Concentration required to inhibit 50% growth of human Jurkat cells; type: functional, cell-based; details: not given
Outline: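 Jurkat leukemia (JLC) cells seeded at 3.75 × 10^3 cells/well and exposed to drug for 4 days; growth measured by sulforhodamine assay. IC50 = drug concentration (nM) reducing cell number to 50% of control cultures. Independent assays in duplicate, coefficients of variation ca. 25%.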

IC50 [nM] | SMILES
105 | Cc1cc(C)c2nc3c(C(=O)NCCCN(C)CCCNC(=O)c4cccc5cc6cc(C)cc(C)c6nc45)cccc3cc2c1
46 | CN(CCCNC(=O)c1cc(Cl)cc2cc3ccccc3nc12)CCCNC(=O)c1cc(Cl)cc2cc3ccccc3nc12
226 | CN(CCCNC(=O)c1cccc2cc3cc(Br)ccc3nc12)CCCNC(=O)c1cccc2cc3cc(Br)ccc3nc12
58 | CN(CCCNC(=O)c1cccc2cc3ccc(Br)cc3nc12)CCCNC(=O)c1cccc2cc3ccc(Br)cc3nc12
355 | CN(CCCNC(=O)c1cccc2cc3ccc(C(F)(F)F)cc3nc12)CCCNC(=O)c1cccc2cc3ccc(C(F)(F)F)cc3nc12
2080 | CC(C)c1cccc2cc3cccc(C(=O)NCCCN(C)CCCNC(=O)c4cccc5cc6cccc(C(C)C)c6nc45)c3nc12
1070 | CN(CCCNC(=O)c1cccc2cc3cc(C(C)(C)C)ccc3nc12)CCCNC(=O)c1cccc2cc3cc(C(C)(C)C)ccc3nc12
225 | CN(CCCNC(=O)c1cccc2cc3ccc(N(C)C)cc3nc12)CCCNC(=O)c1cccc2cc3ccc(N(C)C)cc3nc12
1020 | CN(CCCNC(=O)c1cccc2cc3cc(-c4ccccc4)ccc3nc12)CCCNC(=O)c1cccc2cc3cc(-c4ccccc4)ccc3nc12
147 | COc1ccc2nc3c(C(=O)NCCCN(C)CCCNC(=O)c4cccc5cc6cc(OC)ccc6nc45)cccc3cc2c1
180 | CN(CCCNC(=O)c1cccc2cc3cccc(N(C)C)c3nc12)CCCNC(=O)c1cccc2cc3cccc(N(C)C)c3nc12
3.9 | Cc1ccc(C(=O)NCCCN(C)CCCNC(=O)c2ccc(C)c3cc4cccc(C)c4nc23)c2nc3c(C)cccc3cc12
127 | CN(CCCNC(=O)c1ccc(Cl)c2cc3ccccc3nc12)CCCNC(=O)c1ccc(Cl)c2cc3ccccc3nc12
20 | Cc1ccc(Cl)c2cc3cccc(C(=O)NCCCN(C)CCCNC(=O)c4cccc5cc6c(Cl)ccc(C)c6nc45)c3nc12

system: Jurkat; experiment: Ratio of inhibitory activity against amsacrine resistant jurkat cells to inhibitory activity against wild type human jurkat cells; type: functional; details: not given
Outline: (§1)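 Wild-type Jurkat (JLC) and its amsacrine-resistant (JLA) or doxorubicin-resistant (JLD) sublines each seeded at 3.75 × 10^3 cells/well, 4 days with drug, sulforhodamine read-out. IC50 (nM) for 50% of control cell number; ratio = resistant-line IC50 divided by JLC IC50. Duplicate assays, CV ca. 25%.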

SMILES | Ratio
Cc1cc(C)c2nc3c(C(=O)NCCCN(C)CCCNC(=O)c4cccc5cc6cc(C)cc(C)c6nc45)cccc3cc2c1 | 0.5
CN(CCCNC(=O)c1cc(Cl)cc2cc3ccccc3nc12)CCCNC(=O)c1cc(Cl)cc2cc3ccccc3nc12 | 0.7
CN(CCCNC(=O)c1cccc2cc3cc(Br)ccc3nc12)CCCNC(=O)c1cccc2cc3cc(Br)ccc3nc12 | 0.7
CN(CCCNC(=O)c1cccc2cc3ccc(Br)cc3nc12)CCCNC(=O)c1cccc2cc3ccc(Br)cc3nc12 | 0.6
CN(CCCNC(=O)c1cccc2cc3ccc(C(F)(F)F)cc3nc12)CCCNC(=O)c1cccc2cc3ccc(C(F)(F)F)cc3nc12 | 0.6
CC(C)c1cccc2cc3cccc(C(=O)NCCCN(C)CCCNC(=O)c4cccc5cc6cccc(C(C)C)c6nc45)c3nc12 | 0.9
CN(CCCNC(=O)c1cccc2cc3cc(C(C)(C)C)ccc3nc12)CCCNC(=O)c1cccc2cc3cc(C(C)(C)C)ccc3nc12 | 1.1
CN(CCCNC(=O)c1cccc2cc3ccc(N(C)C)cc3nc12)CCCNC(=O)c1cccc2cc3ccc(N(C)C)cc3nc12 | 0.3
CN(CCCNC(=O)c1cccc2cc3cc(-c4ccccc4)ccc3nc12)CCCNC(=O)c1cccc2cc3cc(-c4ccccc4)ccc3nc12 | 1
COc1ccc2nc3c(C(=O)NCCCN(C)CCCNC(=O)c4cccc5cc6cc(OC)ccc6nc45)cccc3cc2c1 | 0.7
CN(CCCNC(=O)c1cccc2cc3cccc(N(C)C)c3nc12)CCCNC(=O)c1cccc2cc3cccc(N(C)C)c3nc12 | 0.7
Cc1ccc(C(=O)NCCCN(C)CCCNC(=O)c2ccc(C)c3cc4cccc(C)c4nc23)c2nc3c(C)cccc3cc12 | 0.3
CN(CCCNC(=O)c1ccc(Cl)c2cc3ccccc3nc12)CCCNC(=O)c1ccc(Cl)c2cc3ccccc3nc12 | 0.6
Cc1ccc(Cl)c2cc3cccc(C(=O)NCCCN(C)CCCNC(=O)c4cccc5cc6c(Cl)ccc(C)c6nc45)c3nc12 | 0.5
COc1cc(NS(C)(=O)=O)ccc1Nc1c2ccccc2nc2ccccc12 [AMSACRINE] | 85
COc1cccc2c1C(=O)c1c(O)c3c(c(O)c1C2=O)C[C@@](O)(C(=O)CO)C[C@@H]3O[C@H]1C[C@H](N)[C@H](O)[C@H](C)O1 [DOXORUBICIN] | 4.4

system: Jurkat; experiment: Ratio of inhibitory activity against doxorubicin resistant jurkat cells to inhibitory activity against wild type human jurkat cells; type: functional; details: not given; outline: as §1

SMILES | Ratio
Cc1cc(C)c2nc3c(C(=O)NCCCN(C)CCCNC(=O)c4cccc5cc6cc(C)cc(C)c6nc45)cccc3cc2c1 | 0.8
CN(CCCNC(=O)c1cc(Cl)cc2cc3ccccc3nc12)CCCNC(=O)c1cc(Cl)cc2cc3ccccc3nc12 | 0.9
CN(CCCNC(=O)c1cccc2cc3cc(Br)ccc3nc12)CCCNC(=O)c1cccc2cc3cc(Br)ccc3nc12 | 0.9
CN(CCCNC(=O)c1cccc2cc3ccc(Br)cc3nc12)CCCNC(=O)c1cccc2cc3ccc(Br)cc3nc12 | 0.9
CN(CCCNC(=O)c1cccc2cc3ccc(C(F)(F)F)cc3nc12)CCCNC(=O)c1cccc2cc3ccc(C(F)(F)F)cc3nc12 | 1.1
CC(C)c1cccc2cc3cccc(C(=O)NCCCN(C)CCCNC(=O)c4cccc5cc6cccc(C(C)C)c6nc45)c3nc12 | 1.1
CN(CCCNC(=O)c1cccc2cc3cc(C(C)(C)C)ccc3nc12)CCCNC(=O)c1cccc2cc3cc(C(C)(C)C)ccc3nc12 | 1.1
CN(CCCNC(=O)c1cccc2cc3ccc(N(C)C)cc3nc12)CCCNC(=O)c1cccc2cc3ccc(N(C)C)cc3nc12 | 0.6
CN(CCCNC(=O)c1cccc2cc3cc(-c4ccccc4)ccc3nc12)CCCNC(=O)c1cccc2cc3cc(-c4ccccc4)ccc3nc12 | 1.1
COc1ccc2nc3c(C(=O)NCCCN(C)CCCNC(=O)c4cccc5cc6cc(OC)ccc6nc45)cccc3cc2c1 | 1.1
CN(CCCNC(=O)c1cccc2cc3cccc(N(C)C)c3nc12)CCCNC(=O)c1cccc2cc3cccc(N(C)C)c3nc12 | 0.9
Cc1ccc(C(=O)NCCCN(C)CCCNC(=O)c2ccc(C)c3cc4cccc(C)c4nc23)c2nc3c(C)cccc3cc12 | 0.7
CN(CCCNC(=O)c1ccc(Cl)c2cc3ccccc3nc12)CCCNC(=O)c1ccc(Cl)c2cc3ccccc3nc12 | 1
Cc1ccc(Cl)c2cc3cccc(C(=O)NCCCN(C)CCCNC(=O)c4cccc5cc6c(Cl)ccc(C)c6nc45)c3nc12 | 0.7
COc1cc(NS(C)(=O)=O)ccc1Nc1c2ccccc2nc2ccccc12 [AMSACRINE] | 74
COc1cccc2c1C(=O)c1c(O)c3c(c(O)c1C2=O)C[C@@](O)(C(=O)CO)C[C@@H]3O[C@H]1C[C@H](N)[C@H](O)[C@H](C)O1 [DOXORUBICIN] | 13
